The values that follow come from ChEMBL document CHEMBL1287656, “New octahydroquinazoline derivatives: synthesis and hypotensive activity” (Eur J Med Chem, 2010).

The subject of series [1] is Rattus norvegicus. The series can be described thus: Hypotensive activity in anaesthetized albino rat assessed as reduction of adrenaline-induced increase in diastolic arterial blood pressure at 3 ug/kg, iv administered 30 mins before adrenaline challenge measured after 1 hr relative to control. The format is functional. Further details: scale not given: the % may be the effect or the level left. The method, boiled down:
(§1)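 Anaesthetised male albino rats (urethane 1.75–2.0 g/Kg i.p.; n=6 per group). Adrenaline (3/Kg i.v.) pressor response was recorded alone, 30 min before i.p. injection of the test agent (5 mg/Kg in tween 80/water). The adrenaline challenge was repeated 30 min and 1 h after dosing. Systolic and diastolic pressure were recorded via a cannulated artery and transducer.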

The subject of series [2] is Rattus norvegicus. The series can be described thus: Hypotensive activity in anaesthetized albino rat assessed as change in systolic arterial blood pressure at 5 mg/kg, ip after 5 mins relative to control. The conditions noted are these: route intraperitoneal. The format is functional. The gist of the method: (§2)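 Male adult albino rats (groups of 6) anaesthetised with urethane 1.75–2.0 g/Kg i.p. Test agent given i.p. at 5 mg/Kg, dissolved in tween 80 and diluted 1:3 with distilled water. A solvent-treated group served as control. Arterial pressure was recorded via a cannula and pressure transducer on a chart oscillograph at 5, 15, 30 and 60 min. Statistics by one-way ANOVA or unpaired t test.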

Series [3] deals with Rattus norvegicus. In words: Toxicity in anaesthetized albino rat assessed as change in heart rate at 15 mg/kg, ip after 5 mins relative to control. The settings on record: in vivo. The format is organism-based. Also noted: dose 15 mg/kg, route intraperitoneal.
Series [4] has as its system Rattus norvegicus. In words: Hypotensive activity in anaesthetized albino rat assessed as reduction of adrenaline-induced increase in diastolic arterial blood pressure at 3 ug/kg, iv administered 30 mins before adrenaline challenge measured after 30 mins relative to control. The format is functional. Also noted: scale not given: the % may be the effect or the level left. The method, boiled down: as §1

For series [5], the system named is Rattus norvegicus. The series can be described thus: Hypotensive activity in anaesthetized albino rat assessed as change in diastolic arterial blood pressure at 5 mg/kg, ip after 15 mins relative to control. The conditions noted are these: route intraperitoneal.
For series [6], the system named is Rattus norvegicus. In words: Hypotensive activity in anaesthetized albino rat assessed as change in systolic arterial blood pressure at 5 mg/kg, ip after 60 mins relative to control. The conditions noted are these: route intraperitoneal.
For series [7], the system named is Rattus norvegicus. In words: Hypotensive activity in anaesthetized albino rat assessed as change in diastolic arterial blood pressure at 60 mg/kg, ip after 5 mins relative to control. The format is functional. The settings on record: route intraperitoneal.
Series [8] relates to Rattus norvegicus. In words: Toxicity in anaesthetized albino rat assessed as change in heart rate at 60 mg/kg, ip after 5 mins relative to control. The format is organism-based. Further details: dose 60 mg/kg, route intraperitoneal. The conditions noted are these: in vivo.
Series [9] relates to Rattus norvegicus. The series can be described thus: Toxicity in anaesthetized albino rat assessed as change in heart rate at 30 mg/kg, ip after 5 mins relative to control. The format is organism-based. Further details: dose 30 mg/kg, route intraperitoneal. The conditions noted are these: in vivo.
Series [10] concerns Rattus norvegicus. In words: Hypotensive activity in anaesthetized albino rat assessed as change in diastolic arterial blood pressure at 5 mg/kg, ip after 30 mins relative to control. The settings on record: route intraperitoneal.
Series [11] concerns Rattus norvegicus. In words: Hypotensive activity in anaesthetized albino rat assessed as change in systolic arterial blood pressure at 15 mg/kg, ip. The format is functional, organism-based. Also noted: dose 15 mg/kg. The conditions noted are these: TDE = time-dependent effect.
In series [12] the test system is Rattus norvegicus. In words: Hypotensive activity in anaesthetized albino rat assessed as reduction of adrenaline-induced increase in systolic arterial blood pressure at […], iv administered 30 mins before adrenaline challenge measured after 30 mins relative to control. The format is functional. Also noted: scale not given: the % may be the effect or the level left. The gist of the method: as §1

Series [13] concerns Rattus norvegicus. In words: Hypotensive activity in anaesthetized albino rat assessed as change in diastolic arterial blood pressure at 5 mg/kg, ip after 5 mins relative to control. The format is functional. The settings on record: route intraperitoneal. The gist of the method:
as §2

Series [14] deals with Rattus norvegicus. The series can be described thus: Hypotensive activity in anaesthetized albino rat assessed as reduction of adrenaline-induced increase in systolic arterial blood pressure at 3 ug/kg, iv administered 30 mins before adrenaline challenge measured after 1 hr relative to control. The format is functional. Further details: scale not given: the % may be the effect or the level left. The gist of the method: as §1

Series [15] concerns Rattus norvegicus. In words: Hypotensive activity in anaesthetized albino rat assessed as change in systolic arterial blood pressure at 5 mg/kg, ip after 15 mins relative to control. The conditions noted are these: route intraperitoneal.
Series [16] relates to Rattus norvegicus. The series can be described thus: Hypotensive activity in anaesthetized albino rat assessed as change in diastolic arterial blood pressure at 5 mg/kg, ip. The settings on record: TDE = time-dependent effect.
Series [17] deals with Rattus norvegicus. The series can be described thus: Toxicity in anaesthetized albino rat assessed as change in heart rate at 5 mg/kg, ip after 5 mins relative to control. The format is organism-based. Further details: dose 5 mg/kg, route intraperitoneal. The settings on record: in vivo. The method, boiled down: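 Urethane-anaesthetised (1.75–2.0 g/Kg i.p.) male albino rats, 6 per group, received 5 mg/Kg i.p. in tween 80/distilled water (1:3); solvent-treated controls. Heart rate was taken from a lead II ECG at 5 min after injection (also 15, 30, 60 min). Analysed by ANOVA or unpaired t test.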

As for `CC1(C)CC(=O)C2=C(C1)N(c1ccc(Cl)cc1)CN(c1ccccc1)C2`, the Activity in the series with Rattus norvegicus [1] was 0%; with Rattus norvegicus [2] it was 0%; in the series on Rattus norvegicus [3], 0%; with Rattus norvegicus [4], -9%; in the series with Rattus norvegicus [5], 0%; in the series with Rattus norvegicus [6] it was -6%. The Activity with Rattus norvegicus [7] was -7.7%; in the series on Rattus norvegicus [8] it was 12%; with Rattus norvegicus [9] it was 6.25%; in the series on Rattus norvegicus [10], -7.7%; in the series with Rattus norvegicus [11], “tde”; with Rattus norvegicus [12], -7%. In addition, the Activity is 0% in the series on Rattus norvegicus [13]; 0% with Rattus norvegicus [14]; 0% in the series with Rattus norvegicus [15]; “tde” in the series on Rattus norvegicus [16]; 0% in the series with Rattus norvegicus [17].
